Measured values: ChEMBL document CHEMBL1671655, “Anidulafungin is fungicidal and exerts a variety of postantifungal effects against Candida albicans, C. glabrata, C. parapsilosis, and C. krusei isolates” (2009)
≈ marks a conversion by molar mass, not a printed value. Calls of active or inactive are those of the source. No cut-off for these calls is given here. Starred links: 1 amine or outer side, 2 acyl side, 3 side chain; linkers in the order of their positions; H or OH if unused. Positions of bridges follow the written chain, without caps; N, C: chain ends. Non-standard residues stand in square brackets, D forms with d. Residues, ends and D or L forms follow the SMILES beside them. *: point of attachment. pTerphenylCO(4''-OnC5H11) = CCCCCOc1ccc(-c2ccc(-c3ccc(C(=O)*)cc3)cc2)cc1; Orn(4R-OH,5R-OH) = O=C([C@H](C[C@@H](O)[C@@H](O)N[*:3])N[*:1])[*:2]; hTyr(3S-OH,4S-OH) = N[C@H](C(=O)O)[C@H](O)[C@@H](O)c1ccc(O)cc1; Pro(3S-OH,4S-Me) = C[C@H]1CN[C@H](C(=O)O)[C@H]1O; Hyp = O=C(O)[C@@H]1C[C@@H](O)CN1

Assays:
Candida albicans [1] = assay: Increase in susceptibility to SDS in Candida albicans ATCC 90028 assessed as cell wall damage at MIC after 1 hr relative to control; format: functional, organism-based
In short: (§1)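 Cells recovered 8 h after a 1-h drug exposure were grown in YPD with 1% glucose to exponential phase and adjusted to OD599 0.1. Undiluted culture and 10-fold serial dilutions were spotted onto YPD plates containing SDS (0.01 to 0.04%), then incubated 72 h at 30°C. Growth compared with unexposed control cells; triplicate.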

Candida albicans [2] = assay: Increase in susceptibility to calcofluor white in Candida albicans ATCC 90028 assessed as cell wall damage at 16 times MIC after 1 hr relative to control; format: functional, organism-based
In short: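 Cells recovered 8 h after a 1-h drug exposure were grown to exponential phase in YPD with 1% glucose and adjusted to OD599 0.1. Undiluted and 10-fold serially diluted cultures were spotted onto YPD plates containing calcofluor white, then incubated at 30°C for 72 h. Growth compared with no-drug control cells; triplicate.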

Pichia kudriavzevii [3] = assay: Fungicidal activity against Candida krusei isolate 1 assessed as log reduction in bacterial count at 4 times MIC after 48 hrs by time-kill analysis; format: functional; settings: isolate 1, 48 h
In short: (§2)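 Isolates subcultured twice on SDA, suspended to 0.5 McFarland, giving ~1 x 10^5 to 5 x 10^5 CFU/ml in MOPS-buffered RPMI 1640 (pH 7.0) with or without drug at multiples of MIC (MIC by CLSI M27-A3). Tubes shaken at 35°C with continuous drug. Sampled at 0–48 h, diluted 10-fold and plated on SDA; CFU counted after 48 h at 35°C. Run twice per isolate; means.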

Candida albicans [4] = assay: Fungicidal activity against Candida albicans isolate 2 assessed as log reduction in bacterial count at MIC after 48 hrs by time-kill analysis; format: functional; settings: isolate 2, 48 h; in short: as §2
Nakaseomyces glabratus [5] = assay: Fungicidal activity against Candida glabrata isolate 3 assessed as log reduction in bacterial count at 16 times MIC after 48 hrs by time-kill analysis; format: functional; settings: isolate 3, 48 h; in short: as §2
Candida parapsilosis [6] = assay: Fungicidal activity against Candida parapsilosis isolate S assessed as log reduction in bacterial count at 16 times MIC after 48 hrs by time-kill analysis; format: functional; settings: Lodderomyces parapsilosis
In short: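 Isolates subcultured twice on SDA, then suspended to 0.5 McFarland and diluted into RPMI 1640 (MOPS, pH 7.0) with or without anidulafungin, giving about 1 x 10^5 to 5 x 10^5 CFU/ml. Tubes were shaken at 35°C. Samples were taken at 0, 2, 4, 8, 12, 24 and 48 h, serially diluted 10-fold, plated on SDA, and CFU counted after 48 h at 35°C. Each isolate was run twice; mean values.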

Candida albicans [7] = assay: Fungicidal activity against Candida albicans isolate 1 assessed as log reduction in bacterial count at 4 times MIC after drug exposure for 1 hr followed by washout measured after 48 hrs in the absence of drug by PAFE study; format: functional
In short: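 Starting inoculum ~1 x 10^5 to 5 x 10^5 CFU/ml in MOPS-buffered RPMI 1640 (pH 7.0) with drug at multiples of the CLSI M27-A3 MIC. After 1 h at 35°C, cells washed and centrifuged three times at 1,400 x g for 10 min, then resuspended in warm drug-free RPMI. Shaken at 35°C and plated on SDA at 0–48 h; CFU counted after 48 h. Run twice per isolate; means.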

Pichia kudriavzevii [8] = assay: Antifungal activity against Candida krusei isolate ATCC 6258 by CLSI M27-A3 broth microdilution method; format: functional
In short: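 CLSI M27-A3 broth microdilution in RPMI 1640 buffered to pH 7.0 with MOPS. Starting inoculum 0.5 x 10^3 to 2.5 x 10^3 cells/ml, incubated at 35°C. MIC read as the lowest concentration giving >50% growth reduction versus control. Each isolate tested on at least three occasions.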

Nakaseomyces glabratus [9] = assay: Antifungal activity against Candida glabrata isolate 1 coincubated with mouse J774 macrophages assessed as macrophage induced bacterial cell killing at 4 times MIC (reference value: 12 +/- 10 %); format: functional
Candida parapsilosis [10] = assay: Increase in susceptibility to SDS in Candida parapsilosis isolate 1 assessed as cell wall damage at 16 times MIC after 1 hr relative to control; format: functional, organism-based; in short: as §1
Candida albicans [11] = assay: Fungicidal activity against Candida albicans isolate 2 assessed as log reduction in bacterial count at 4 times MIC after 48 hrs by time-kill analysis; format: functional; settings: isolate 2, 48 h; in short: as §2

CCCCCOc1ccc(-c2ccc(-c3ccc(C(=O)N[C@H]4C[C@@H](O)[C@@H](O)NC(=O)[C@@H]5[C@@H](O)[C@@H](C)CN5C(=O)[C@H]([C@@H](C)O)NC(=O)[C@H]([C@H](O)[C@@H](O)c5ccc(O)cc5)NC(=O)[C@@H]5C[C@@H](O)CN5C(=O)[C@H]([C@@H](C)O)NC4=O)cc3)cc2)cc1 [ANIDULAFUNGIN] ({pTerphenylCO(4''-OnC5H11)}-[Orn(4R-OH,5R-OH)]T[Hyp][hTyr(3S-OH,4S-OH)]T[Pro(3S-OH,4S-Me)]; lactam 1-C)
Activity (Candida albicans [1]): Active
Activity (Candida albicans [2]): Active
log reduction (Pichia kudriavzevii [3]): 2.29 log CFU/ml
log reduction (Candida albicans [4]): 0.89 log CFU/ml
log reduction (Nakaseomyces glabratus [5]): 3.89 log CFU/ml
log reduction (Candida parapsilosis [6]): 3.11 log CFU/ml
log reduction (Candida albicans [7]): 1.18
MIC (Pichia kudriavzevii [8]): 0.06 µg/mL (≈ 0.0526 µM)
inhibition (INH) (Nakaseomyces glabratus [9]): 33%
Activity (Candida parapsilosis [10]): Active
log reduction (Candida albicans [11]): 2.33 log CFU/ml
